Measurements: ChEMBL document CHEMBL4002557, “Phenanthrenes from Juncus inflexus with Antimicrobial Activity against Methicillin-Resistant Staphylococcus aureus” (2016)
Values after ≈ are worked out from the molar mass of the structure shown. Active and inactive are the calls of the source. The calls are words filed in the database; no cut-off is given here.

How the values were obtained:
Type in all cases: functional
Staphylococcus aureus [1] = assay: Antibacterial activity against methicillin-resistant Staphylococcus aureus ATCC 43300 at 10 mg/ml after 24 hrs by disk diffusion method; conditions: for zone of inhibition at 10000 µg/mL: ATCC 43300, 24 h, read-out: DIZ
Summary of the method: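 Disk diffusion. Pure compounds were diluted to 10 mg/mL in DMSO, and 50 μL was loaded onto 6 mm sterile paper disks. Disks were placed on agar seeded with bacterial suspension (0.5 McFarland, (1−2) × 10^8 CFU/mL), with solvent as negative control. Incubation was 37 °C, 24 h, aerobic. Inhibition-zone diameter was measured including the disk. Done in triplicate.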

Staphylococcus aureus [2] = assay: Ratio of MIC for methicillin-sensitive Staphylococcus aureus in dark to MIC for methicillin-sensitive Staphylococcus aureus in presence of UVA irradiation
Staphylococcus aureus [3] = assay: Antibacterial activity against methicillin-resistant Staphylococcus aureus ATCC 43300 after 24 hrs by microdilution method; conditions: ATCC 43300, 24 h
Summary of the method: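 Broth microdilution in 96-well plates. DMSO stocks (50 mg/mL) were serially diluted in Mueller-Hinton broth to final 2.5 mg/mL–4.9 μg/mL. Inoculum was 0.5 McFarland, (1−2) × 10^8 CFU/mL. Controls were sterility, DMSO/inoculum negative and vancomycin positive. Incubation was 37 °C, 24 h, aerobic. MIC was the lowest concentration with no visible growth. Run twice in triplicate.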

Staphylococcus aureus [4] = assay: Antibacterial activity against methicillin-resistant Staphylococcus aureus ATCC 43300 at 5 ug/disk after 24 hrs by disk diffusion method; conditions: ATCC 43300, 24 h, read-out: DIZ

**Q.** How did the “diameter of the inhibition zone (DIZ)” value (Staphylococcus aureus [1]) turn out when `C=Cc1cc2c(cc1C)CCc1c-2ccc(O)c1C` was run?
**A.** inactive

**Q.** For `C=Cc1cc(O)cc2c1-c1ccc(O)c(C)c1CC2` [EFFUSOL], which Ratio (Staphylococcus aureus [2]) is on record?
**A.** 16

**Q.** For `COC(C)c1cc(O)c(C)c2c1-c1ccc(O)c(C)c1CC2` (racemic), which “diameter of the inhibition zone (DIZ)” value (Staphylococcus aureus [1]) is on record?
**A.** inactive

**Q.** Which “diameter of the inhibition zone (DIZ)” value (Staphylococcus aureus [1]) does the source give for `Cc1cc2ccc3c(C)c(O)ccc3c2cc1[C@@H]1CC=Cc2c3c(c(C)c(O)c21)CCc1c-3ccc(O)c1C` here?
**A.** inactive

**Q.** `C=C[C@@]1(C)C(=O)C2=C(C[C@H]1O)c1ccc(O)c(C)c1CC2` was tested. Which “diameter of the inhibition zone (DIZ)” value (Staphylococcus aureus [1]) did it give?
**A.** inactive

**Q.** What does the source list for `C=Cc1c(C)c(O)cc2c1-c1ccc(OC)c(CO)c1CC2`?
**A.** zone of inhibition at 10000 µg/mL (Staphylococcus aureus [1]): 7 mm; MIC (Staphylococcus aureus [3]): 100 µg/mL (≈ 337 µM)

**Q.** How did the “diameter of the inhibition zone (DIZ)” value (Staphylococcus aureus [1]) turn out when `C=Cc1cc2c(ccc3c(C)c(O)ccc32)cc1C` was run?
**A.** inactive

**Q.** How did the zone of inhibition at 5 µg/disc (Staphylococcus aureus [4]) turn out when `CN[C@H](CC(C)C)C(=O)N[C@H]1C(=O)N[C@@H](CC(N)=O)C(=O)N[C@H]2C(=O)N[C@H]3C(=O)N[C@H](C(=O)N[C@H](C(=O)O)c4cc(O)cc(O)c4-c4cc3ccc4O)[C@H](O)c3ccc(c(Cl)c3)Oc3cc2cc(c3O[C@@H]2O[C@H](CO)[C@@H](O)[C@H](O)[C@H]2O[C@H]2C[C@](C)(N)[C@H](O)[C@H](C)O2)Oc2ccc(cc2Cl)[C@H]1O` [VANCOMYCIN] was run?
**A.** 15.5 mm

**Q.** How did the “diameter of the inhibition zone (DIZ)” value (Staphylococcus aureus [1]) turn out when `COc1cc(-c2cc(=O)c3c(O)cc(O)cc3o2)ccc1O` was run?
**A.** inactive

**Q.** For `C=Cc1c(C)c(O)cc2ccc3c(C)c(O)ccc3c12`, which “diameter of the inhibition zone (DIZ)” value (Staphylococcus aureus [1]) is on record?
**A.** inactive

**Q.** How did the zone of inhibition at 10000 µg/mL (Staphylococcus aureus [1]) turn out when `C=Cc1c(C)c(O)cc2c1ccc1c(C)c(O)ccc12` was run?
**A.** 10 mm

**Q.** What about the MIC (Staphylococcus aureus [3]) of the same molecule?
**A.** 25 µg/mL (≈ 94.6 µM)

**Q.** `C=Cc1c(C)c(O)cc2c1-c1ccc(O)c(C)c1CC2` was tested. Which Ratio (Staphylococcus aureus [2]) did it give?
**A.** 2

**Q.** What about the zone of inhibition at 10000 µg/mL (Staphylococcus aureus [1]) of the same molecule?
**A.** 12 mm

**Q.** What about the MIC (Staphylococcus aureus [3]) of the same molecule?
**A.** 25 µg/mL (≈ 93.9 µM)

**Q.** For `C=CC1=C(C)C(=O)C=C2c3ccc(O)c(C)c3CC[C@]21O`, which zone of inhibition at 10000 µg/mL (Staphylococcus aureus [1]) is on record?
**A.** 12 mm

**Q.** What about the MIC (Staphylococcus aureus [3]) of the same molecule?
**A.** 12.5 µg/mL (≈ 44.3 µM)

**Q.** `C=Cc1c(C)c(O)cc2c1CCc1c-2ccc(O)c1C` was tested. Which “diameter of the inhibition zone (DIZ)” value (Staphylococcus aureus [1]) did it give?
**A.** inactive
